Source: ChEMBL document CHEMBL3271976, “Cardenolide analogues. 2. 22-Methylenecard-14-enolides” (J Med Chem, 1977)
The source made the active and inactive calls. The rule behind the calls is not given here.

Columns and labels:
[1] = Solubility of the compound in propylene glycol; format: physicochemical
Cavia porcellus = organism: Cavia porcellus; test: Inotropic activity at guinea pig left atria sodium/potassium-transporting ATPase up to 10^-4 M
[2] = Inhibition of rat brain sodium/potassium-transporting ATPase in presence of Mg2+ and Na+; conditions: read-out: I50
How it was run: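 Rat brain Na+,K+-ATPase assayed with no preincubation of steroid and enzyme. Na+,K+-dependent activity was taken as activity with Mg2+, Na+ and K+ minus basal activity from tubes with Mg2+ and Na+ only. I50 (M) is from two to four runs.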

[3] = Inhibition of rat brain sodium/potassium-transporting ATPase after 10 mins in presence of Mg2+ and Na+; conditions: read-out: I50
How it was run: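 Rat brain Na+,K+-ATPase. The steroid was added to enzyme medium lacking K+ and preincubated 10 min, then KCl was added to start Na+,K+-ATPase activity. Basal activity from tubes with Mg2+ and Na+ only was subtracted from activity with Mg2+, Na+ and K+. I50 (M) is from two to four runs.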

solubility [1]	Activity (Cavia porcellus)	SMILES	IC50 [2] [µM]	IC50 [3] [µM]
Insoluble	inactive	C=C1C(=O)OC[C@@H]1[C@H]1CC=C2[C@@H]3CC[C@@H]4C[C@@H](O)CC[C@]4(C)[C@H]3CC[C@@]21C		
Insoluble	inactive	C=C1C(=O)OC[C@H]1[C@H]1CC=C2[C@@H]3CC[C@@H]4C[C@@H](O)CC[C@]4(C)[C@H]3CC[C@@]21C	> 100	> 100
		C[C@@H]1O[C@@H](O[C@H]2C[C@@H](O)[C@]3(CO)[C@H]4[C@H](O)C[C@]5(C)[C@@H](C6=CC(=O)OC6)CC[C@]5(O)[C@@H]4CC[C@]3(O)C2)[C@H](O)[C@H](O)[C@H]1O [OUABAIN]	0.5	0.04
		C[C@H]1O[C@@H](O[C@H]2[C@@H](O)C[C@H](O[C@H]3[C@@H](O)C[C@H](O[C@H]4CC[C@@]5(C)[C@H](CC[C@@H]6[C@@H]5CC[C@]5(C)[C@@H](C7=CC(=O)OC7)CC[C@]65O)C4)O[C@@H]3C)O[C@@H]2C)C[C@H](O)[C@@H]1O [DIGITOXIN]	0.7	0.24
		C[C@]12CC[C@H](O)C[C@H]1CC[C@@H]1[C@@H]2CC[C@]2(C)[C@@H](C3=CC(=O)OC3)CC[C@]12O [DIGITOXIGENIN]	0.46	0.5

SMILES	solubility [1]	Activity (Cavia porcellus)	IC50 [2] [µM]	IC50 [3] [µM]
C[C@]12CC[C@H](O)C[C@H]1CC[C@H]1C3=CC[C@H](C4=CC(=O)OC4)[C@@]3(C)CC[C@@H]12	Insoluble	inactive	63	40
